≈ marks a conversion by molar mass, not a printed value. Calls of active or inactive are those of the source. The rule behind the calls is not given here.
How the values were obtained:
Staphylococcus aureus [1] = assay: Antibacterial activity against macrolide-lincosamide-streptogramin B-positive, beta-lactamase-positive, methicillin-resistant Staphylococcus aureus ATCC 43300; type: functional
How it was run: (§1)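 MIC by broth dilution in Mueller-Hinton broth, inoculum 8 × 10^5 CFU/ml. Strains were typed for beta-lactamase with cefinase, for methicillin susceptibility by Etest, and for macrolide-lincosamide-streptogramin B by disc diffusion on MHA at 0.5 McFarland.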

Staphylococcus aureus [2] = assay: Antibacterial activity against macrolide-lincosamide-streptogramin B-negative, beta-lactamase-positive, methicillin-susceptible Staphylococcus aureus isolate 5; type: functional
Staphylococcus aureus [3] = assay: Antibacterial activity against macrolide-lincosamide-streptogramin B-negative, beta-lactamase-positive, methicillin-susceptible Staphylococcus aureus ATCC 29213; type: functional
Staphylococcus aureus [4] = assay: Antibacterial activity against macrolide-lincosamide-streptogramin B-positive, beta-lactamase-positive, methicillin-resistant Staphylococcus aureus isolate 6; type: functional; how it was run: as §1
Staphylococcus aureus [5] = assay: Antibacterial activity against macrolide-lincosamide-streptogramin B-negative, beta-lactamase-positive, methicillin-susceptible Staphylococcus aureus isolate 3; type: functional
Staphylococcus aureus [6] = assay: Antibacterial activity against macrolide-lincosamide-streptogramin B-negative, beta-lactamase-positive, methicillin-susceptible Staphylococcus aureus isolate 4; type: functional
Staphylococcus aureus [7] = assay: Antibacterial activity against macrolide-lincosamide-streptogramin B-negative, beta-lactamase-positive, methicillin-susceptible Staphylococcus aureus ATCC 29213 in presence of clavulanic acid; type: functional
How it was run: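 Amoxicillin/clavulanic acid MIC against S. aureus measured alone and together with sublethal D2S concentrations.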

[8] = Cytotoxicity against human neutrophil assessed as effect on cell viability up to 20 uM after 12 hrs by microscopy; type: cell-based
How it was run: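 Freshly isolated human blood neutrophils incubated with D2S up to 20 µM for 12 h. Viability scored by manual trypan blue exclusion.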

Pseudomonas aeruginosa = assay: Bactericidal activity against kanamycin-resistant Pseudomonas aeruginosa PAO1 up to 50 uM after 1 hr by time-kill assay

SMILES | MIC (Staphylococcus aureus [1]) [µg/mL] | MIC (Staphylococcus aureus [2]) [µg/mL] | MIC (Staphylococcus aureus [3]) [µg/mL] | MIC (Staphylococcus aureus [4]) [µg/mL] | MIC (Staphylococcus aureus [5]) [µg/mL] | MIC (Staphylococcus aureus [6]) [µg/mL] | MIC (Staphylococcus aureus [7]) [µg/mL] | Activity [8] | Activity (Pseudomonas aeruginosa)
NCC[C@H](O)C(=O)N[C@@H]1C[C@H](N)[C@@H](O[C@H]2O[C@H](CN)[C@@H](O)[C@H](O)[C@H]2O)[C@H](O)[C@H]1O[C@H]1O[C@H](CO)[C@@H](O)[C@H](N)[C@H]1O [AMIKACIN] | 25 (≈ 42.7 µM) | 1.6 (≈ 2.73 µM) | 1.6 (≈ 2.73 µM) | 25 (≈ 42.7 µM) | 1.6 (≈ 2.73 µM) | 3.2 (≈ 5.46 µM) | – | – | –
CC1(C)S[C@@H]2[C@H](NC(=O)[C@H](N)c3ccc(O)cc3)C(=O)N2[C@H]1C(=O)O [AMOXICILLIN] | 12.5 (≈ 34.2 µM) | 3.2 (≈ 8.76 µM) | – | 12.5 (≈ 34.2 µM) | 0.2 (≈ 0.547 µM) | 1.6 (≈ 4.38 µM) | 0.4 | – | –
C[C@@H]1C[C@H]2[C@@H]3CCC4=CC(=O)C=C[C@]4(C)[C@@]3(F)[C@@H](O)C[C@]2(C)[C@@]1(O)C(=O)CO [DEXAMETHASONE] | – | – | – | – | – | – | – | Non-toxic | inactive
CC[C@H]1OC(=O)[C@H](C)[C@@H](O[C@H]2C[C@@](C)(OC)[C@@H](O)[C@H](C)O2)[C@H](C)[C@@H](O[C@@H]2O[C@H](C)C[C@H](N(C)C)[C@H]2O)[C@](C)(O)C[C@@H](C)C(=O)[C@H](C)[C@@H](O)[C@]1(C)O [ERYTHROMYCIN] | 400 (≈ 545 µM) | 0.2 (≈ 0.273 µM) | 0.4 (≈ 0.545 µM) | 400 (≈ 545 µM) | 0.2 (≈ 0.273 µM) | 0.4 (≈ 0.545 µM) | – | – | –
CN(C)[C@@H]1C(O)=C(C(N)=O)C(=O)[C@@]2(O)C(O)=C3C(=O)c4c(O)cccc4[C@@](C)(O)[C@H]3C[C@@H]12 [TETRACYCLINE] | 0.625 (≈ 1.41 µM) | 40 (≈ 90 µM) | 1.25 (≈ 2.81 µM) | 20 (≈ 45 µM) | 1.25 (≈ 2.81 µM) | 1.25 (≈ 2.81 µM) | – | – | –
